Here are results for one molecule from article PMC9828441 (Acta Biochimica et Biophysica Sinica, 2022).

The experiment deals with PC9 cells. Nature of the experiment: Cell cycle by PI staining flow cytometry. Type of experiment: cell-based, human. The note with it: PC9, 24 h. The procedure, abridged:
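Cells in RPMI 1640 with 10% FBS (37°C, 5% CO2) were seeded in 6-well plates at 20–25% confluence and exposed to graded test compound or a reference EGFR inhibitor for 24 h. They were then fixed in 70% ethanol for 24 h at 4°C, washed twice in PBS, treated with RNase A at 37°C for 30 min and stained with PI (50 μg/mL) for 10 min. DNA content was read by flow cytometry.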

Take `COc1cc2ncnc(Nc3ccc(F)c(Cl)c3)c2cc1OCCCN1CCOCC1` [gefitinib]: the cell cycle arrest entry is “arrested only PC9 (EGFR L858R+) cells at G0/G1 phase”.
